Bioassay records deposited in PubChem BioAssay by several laboratories.
The list is not random: actives were taken first. Their share in the collection is about 8.9%.
Lmaj promast = inhibitors of Leishmania major promastigote growth; Leishmania major promastigotes, resazurin fluorescence viability; inhibition, % at 10 µM; 200,000 tested, 9% active; AID 1063; in the data active = inhibition above about 50%;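 note: promastigotes grown with compound for 44 hours at 28 °C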
Dynein transport = dynein cargo transport inhibition. 3617.4 mouse cells, GR-EGFP nuclear translocation imaging; test concentration mostly 20 µM; stimulated with dexamethasone, 1 µM; hits give low values. z-score, hits read low. 220,000 tested, 0.47% active. AID 1381;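 active = plate z-score of nuclear minus cytoplasmic receptor signal below a set negative limit, without overly bright fluorescence or cell loss, cut at about -3.5 in these data, passing the limit was not always enough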;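 note: z-score of nuclear minus cytoplasmic ring GR-EGFP intensity difference per well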
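Schedule: 48 h induction, then 1 h compound, then 30 min agonist, 37 °C. Buffer or medium: tetracycline-free induction medium containing charcoal-stripped FBS. Reagent: 1.0 µM final dexamethasone stimulus. Evaluation: nuclear versus cytoplasmic GR-EGFP signal, averaged per well. Signal: high-content fluorescence imaging after fixation.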
HSV replic up = increases HSV replication in cells. HSV replication augmentation in cells, fold increase. maximum fold increase. 220,000 tested, 0.005% active. AID 1956; in the data active = maximum fold increase above about 1.5; tested in PC3 cells
MT stabilizer = microtubule stabilization, imaging screen | HeLa tubulin immunostaining HCS, 24 h; share of cells brighter than vehicle mean+2SD | % tubulin-high responders, % at 10 µM | 200,000 tested, 0.83% active | AID 2205;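 active = plate Z-score above 3 for both tubulin-high and condensed-nucleus cell shares, with cell loss under 80%, at 10 µM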;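 note: anti alpha tubulin signal scored within the nucleus-defined area of each cell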
b-catenin transl = beta-catenin nuclear translocation modulation; HeLa beta-catenin nuclear translocation, immunofluorescence imaging; nuclear translocation activity, % at 5 µM; 190,000 tested, 0.3% active; AID 1665;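 active = nuclear translocation activity above 50% at 5 µM, with a well cell count of 50 or more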;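 note: per-cell ratio of nuclear to cytoplasmic median beta-catenin stain intensity; plate controls were DMSO negative control for no effect and GSK-3 inhibitor IX positive control for full effect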
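System: HeLa cells, endogenous beta-catenin; compound dosing: 5 µM primary single dose, 0.1% DMSO, 0.02–20 µM confirmation series; incubation: 24 h compound exposure at 37°C, 5% CO2; signal: beta-catenin immunofluorescence imaging with DAPI; evaluation: % activation, nuclear-to-cytoplasmic median beta-catenin signal ratio per cell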
* hit, by the source's call; i = inactive; . = no result given.

SMILES	Lmaj promast	Dynein transport	HSV replic up	MT stabilizer	b-catenin transl
CN1C(=O)C(=Cc2ccccc2OCCOc2ccc([N+](=O)[O-])cc2)C(=O)N(C)C1=O	77.8*	-0.718	i	2.8	.
O=C(c1cccc2ccccc12)C1CCCN(Cc2ccon2)C1 (centres undefined)	.	-0.101	i	.	0.4
Cc1cnn(C2CCN(C)CC2)c1N	-2.4	0.788	i	2.3	-1.4
Cc1nc2cc(C(=O)N3CCC4(CC3)OCCO4)ccc2n1-c1cccc(F)c1	18.2	0.163	i	1.9	3.1
COCCNCCOc1ccc(C(C)(C)c2ccccc2)cc1	97.8*	0.633	.	4.2	1.8
N#Cc1c(N2CCNCC2)nc(-c2ccco2)c2c1CCCC2	.	0.874	i	.	1.7
O=C(Nc1ccc(Cl)cc1)Nc1nccs1	2.6	-1.04	i	46.1*	43.8
Cc1ccc(N2C(=O)NC(=O)/C(=C/c3cnc(-c4ccccc4)nc3)C2=O)cc1C	-2.6	0.661	i	3.6	-3.9
c1ccc(C2N3CCCN23)cc1 (centres undefined)	-9.7	-0.729	i	3.3	-0.5
Cc1cccc(CS(=O)(=O)Cc2ccc(C(=O)N3CCC4(CC3)OCCO4)o2)c1	-5.9	0.0497	i	3.7	0.7
CSc1ccc(C(c2c(O)c3ccccc3oc2=O)c2c(C)n(C)n(-c3ccccc3)c2=O)cc1 (centres undefined)	-13.2	-0.117	i	3.8	-0.8
CCCCCn1c(=O)c(C(=O)Nc2nc3ccccc3[nH]2)c(O)c2ccccc21	.	0.195	i	.	-0.1
O=C(Oc1ccc([N+](=O)[O-])cc1)N1CCC(N2CCCCC2)CC1	92.7*	-0.565	i	4.2	-3.5
CC/C(=N\Nc1ccccc1)c1c(O)n(-c2ccccc2)c(=O)[nH]c1=O	.	0.262	i	.	0.8
O=C1NC(=O)C(=Cc2ccccc2OCCOc2ccc([N+](=O)[O-])cc2)C(=O)N1	64.0*	-0.277	i	4.1	-0.3
CCN(CC)CCNC(=O)c1c(O)c2ccccc2n(Cc2ccccc2)c1=O	89.5*	0.601	i	2.5	-3.0
N#CC1=C(N)Oc2c(c(=O)oc3ccccc23)C1c1ccncc1 (centres undefined)	-5.2	0.142	i	2.5	-1.3
O=C(Cc1ccc(Br)cc1)N1CCN(Cc2ccccc2)CC1	87.4*	-0.896	i	1.5	.
CCOC(=O)c1c(-n2c(C)cc(/C=C3/C(=O)NC(=O)N(CC)C3=O)c2C)sc2c1CCCC2	95.8*	-0.692	i	3.3	.
O=C(c1cccc2ccccc12)C1CCCN(C2CCC2)C1 (centres undefined)	73.6*	0.283	i	5.0	-0.8
CCOC(=O)c1c(C)n(C(C)C)c2ccc(OC(=O)c3ccc(N4C(=O)CCC4=O)cc3)cc12	3.0	-0.516	i	4.7	-0.2
O=C(c1ccccc1)c1cn(CC(=O)N2CCCC2)c2ccccc12	8.7	-0.876	i	6.5	-0.3
CC(C)(C)C(=O)Cn1c(NCCCl)nc2ccccc21	8.1	-0.321	i	4.5	-1.3
CC(=O)OC1(Cc2ccccc2)CN2CCC1c1ccccc12 (centres undefined)	62.7*	-0.843	i	4.3	-0.7
Nc1c(C(=O)NCc2ccco2)c2nc3ccccc3nc2n1Cc1ccccc1	6.9	-0.336	i	2.4	2.2
SMILES	Lmaj promast	Dynein transport	HSV replic up	MT stabilizer	b-catenin transl
COc1ccc(-c2cc(=NCCC(=O)O)c3cc(C)ccc3o2)cc1	61.5*	0.682	i	3.9	-1.9
Oc1c(Br)cc(Br)cc1CN1CCN(Cc2ccccc2)CC1	73.5*	0.0891	i	5.5	-2.5
Nc1c(C(=O)NCc2ccco2)c2nc3ccccc3nc2n1Cc1ccc(F)cc1	58.6*	0.134	i	4.9	-0.9
CCOC(=O)C(O)(c1ccc(N(CC)C(=O)OC)cc1)C(F)(F)F (centres undefined)	98.3*	0.222	i	3.8	.
CCC(=O)OC1(c2ccccc2)C(C)CN(C)CC1C (centres undefined)	-2.0	0.188	i	4.3	0.6
CN1C(=O)C(=Cc2ccccc2OCc2ccccc2Cl)C(=O)N(C)C1=O	66.3*	0.101	i	4.1	-1.6
CC(C)n1c(=O)c(C=Nc2ccc(F)cc2)c(O)n(Cc2ccco2)c1=O	-3.2	0.606	i	1.8	2.4
O=c1c2ccccc2nc(SCC2CCCCO2)n1-c1ccccc1 (centres undefined)	75.7*	-1	i	2.9	.
CC(=O)Nc1cc(C(=O)N2CCC3(CC2)OCCO3)ccc1S(=O)(=O)c1ccc(Cl)cc1	-7.7	-0.456	i	1.1	.
C=CP(=O)(O)c1ccccc1	-9.9	-0.572	i	4.6	-1.0
Cc1cc(OC(=O)N(C)C)nc(SCc2c(Cl)cccc2Cl)n1	.	0.447	i	.	-4.7
C=C(CO)CC1CC(O)[C@]2(C)OC3CC4OC5C[C@]6(C)O[C@]7(C)CCC8OC9C[C@]%10(C)OC%11C(C)=CC(=O)OC%11CC%10OC9C[C@@H](C)C8OC7CC6O[C@]5(C)C/C=C\C4OC3CC2O1 (some centres undefined)	55.6*	-0.966	i	2.6	0.9
CCOc1ccc(-c2cc(C)[n+](CCO)c(-c3ccc(OCC)cc3)c2)cc1	99.1*	0.00105	i	6.7	-0.8
COC(=O)C1=Nc2ccccc2/C1=C\c1c(O)n(-c2ccc(Br)cc2)c(=O)[nH]c1=O	66.9*	-0.261	i	5.2	-7.2
NC(N)=N/N=C/c1cn(-c2ccccc2)nc1-c1cccs1	100.5*	-6.62	i	78.1	-2.0
CN1C(=O)C(=Cc2c(OCc3cnc(Cl)s3)ccc3ccccc23)C(=O)N(C)C1=O	89.2*	-1.38	i	10.8	6.1
CCOC(=O)c1c(NC(=O)c2c(N)n(CCCOC)c3nc4ccccc4nc23)sc2c1CCCC2	-5.6	0.761	i	2.8	-0.9
COc1cc(C(c2c(C)[nH]n(-c3ccccc3)c2=O)c2c(C)[nH]n(-c3ccccc3)c2=O)cc(OC)c1OC	95.0*	-0.465	.	2.9	-1.4
COc1ccc(C=C2C(=O)N(C)C(=O)N(C)C2=O)cc1CSc1ccccn1	-1.6	-0.709	i	2.7	4.1
CC(=O)OC1N=C(c2ccccc2)c2cc(Br)ccc2NC1=O (centres undefined)	84.9*	-0.278	i	3.0	-0.2
CCCCn1c(=O)c(C(=O)Nc2cnccn2)c(O)c2ccccc21	51.9*	2.53	i	7.5	0.8
CCOC(=O)c1c(NC(=O)C(c2ccccc2)c2ccccc2)sc2c1C1CCN2CC1	100.4*	-0.405	i	2.8	-0.7
OC1C2CN3CN(C2)CC1(c1ccccc1)C3 (centres undefined)	.	-0.475	i	.	-0.6
CC1C(c2cccs2)=[N+]([O-])C(C)(C(=O)c2ccc(Cl)cc2)N1O (centres undefined)	4.1	0.916	.	2.2	.
CC1CCC(C(=O)NC(C(=O)N2CCC3(CC2)OCCO3)C(C)C)CC1 (centres undefined)	0.6	-0.285	i	1.7	.
